Reference: ChEMBL document CHEMBL1145100, “Structure-activity relationship of imidazo[1,2-a]pyridines as ligands for detecting beta-amyloid plaques in the brain” (J Med Chem, 2003)

Assays:
Mus musculus [1] = assay: Biodistribution of radioactivity in normal mice (ICR) spleen after 1 hour of intravenous injection of [125I]-16(IMPY); format: ADME, organism-based; settings: in vivo
In short: (§1)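 Male ICR mice, 2-3 months old, 20-30 g, under ether anesthesia, given 0.15 mL of 0.1% bovine serum albumin solution containing the [125I] tracer into the tail vein. Killed by cardiac excision at set times after injection. Organs removed and weighed, then gamma-counted. % dose per organ computed against diluted aliquots of the injected material.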

Mus musculus [2] = assay: Biodistribution of radioactivity in normal mice blood after 30 minutes of intravenous injection of [125I]-16(IMPY); format: ADME, organism-based; settings: in vivo, 0.5 h
In short: (§2)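 Male ICR mice (2-3 months old, 20-30 g) under ether anesthesia; 0.15 mL of 0.1% bovine serum albumin solution containing the iodine-125 tracer injected into the tail vein. Mice killed by cardiac excision at set times. Organs removed, weighed and gamma-counted. Percent dose per organ derived against diluted aliquots of the injectate.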

Mus musculus [3] = assay: Biodistribution of radioactivity in normal mice (ICR) heart after 2 minutes of intravenous injection of [125I]-16(IMPY); format: ADME, organism-based; settings: in vivo; in short: as §1
Mus musculus [4] = assay: Biodistribution of radioactivity in normal mice blood after 6 hours of intravenous injection of [125I]-16(IMPY); format: ADME, organism-based; settings: in vivo; in short: as §2
Mus musculus [5] = assay: Biodistribution of radioactivity in normal mice (ICR) brain after 1 hour of intravenous injection of [125I]-16(IMPY); format: ADME, organism-based; settings: in vivo; in short: as §1
Mus musculus [6] = assay: Biodistribution of radioactivity in normal mice (ICR) heart after 24 hours of intravenous injection of [125I]-16(IMPY); format: ADME, organism-based; settings: in vivo; in short: as §1
Mus musculus [7] = assay: Biodistribution of radioactivity in normal mice blood after 2 minutes of intravenous injection of [125I]-16(IMPY); format: ADME, organism-based; settings: in vivo; in short: as §2
Mus musculus [8] = assay: Biodistribution of radioactivity in normal mice (ICR) kidney after 24 hours of intravenous injection of [125I]-16(IMPY); format: ADME, organism-based; settings: in vivo; in short: as §1
Mus musculus [9] = assay: Biodistribution of radioactivity in normal mice (ICR) skin after 2 hours of intravenous injection of [125I]-16(IMPY); format: ADME, organism-based, Zone of skin; settings: in vivo; in short: as §1
Mus musculus [10] = assay: Biodistribution of radioactivity in normal mice (ICR) skin after 2 minutes of intravenous injection of [125I]-16(IMPY); format: ADME, organism-based, Zone of skin; settings: in vivo; in short: as §1
Mus musculus [11] = assay: Biodistribution of radioactivity in normal mice (ICR) spleen after 2 minutes of intravenous injection of [125I]-16(IMPY); format: ADME, organism-based; settings: in vivo; in short: as §1
Mus musculus [12] = assay: Biodistribution of radioactivity in normal mice (ICR) lung after 24 hours of intravenous injection of [125I]-16(IMPY); format: ADME, organism-based; settings: in vivo; in short: as §1
Mus musculus [13] = assay: Biodistribution of radioactivity in normal mice (ICR) muscle after 2 minutes of intravenous injection of [125I]-16(IMPY); format: ADME, organism-based, Muscle tissue; settings: in vivo; in short: as §1
Mus musculus [14] = assay: Biodistribution of radioactivity in normal mice (ICR) kidney after 1 hour of intravenous injection of [125I]-16(IMPY); format: ADME, organism-based; settings: in vivo; in short: as §1
Mus musculus [15] = assay: Biodistribution of radioactivity in normal mice (ICR) kidney after 2 hours of intravenous injection of [125I]-16(IMPY); format: ADME, organism-based; settings: in vivo; in short: as §1
Mus musculus [16] = assay: Biodistribution of radioactivity in normal mice (ICR) spleen after 30 minutes of intravenous injection of [125I]-16(IMPY); format: ADME, organism-based; settings: in vivo, 0.5 h; in short: as §1
Mus musculus [17] = assay: Biodistribution of radioactivity in normal mice (ICR) heart after 2 hours of intravenous injection of [125I]-16(IMPY); format: ADME, organism-based; settings: in vivo; in short: as §1
Mus musculus [18] = assay: Biodistribution of radioactivity in normal mice (ICR) kidney after 30 minutes of intravenous injection of [125I]-16(IMPY); format: ADME, organism-based; settings: in vivo, 0.5 h; in short: as §1
Mus musculus [19] = assay: Biodistribution of radioactivity in normal mice blood after 2 hours of intravenous injection of [125I]-16(IMPY); format: ADME, organism-based; settings: in vivo; in short: as §1
Mus musculus [20] = assay: Biodistribution of radioactivity in normal mice (ICR) kidney after 6 hours of intravenous injection of [125I]-16(IMPY); format: ADME, organism-based; settings: in vivo; in short: as §1
Mus musculus [21] = assay: Biodistribution of radioactivity in normal mice (ICR) kidney after 2 minutes of intravenous injection of [125I]-16(IMPY); format: ADME, organism-based; settings: in vivo; in short: as §1
Mus musculus [22] = assay: Biodistribution of radioactivity in normal mice (ICR) lung after 6 hours of intravenous injection of [125I]-16(IMPY); format: ADME, organism-based; settings: in vivo; in short: as §1
Mus musculus [23] = assay: Biodistribution of radioactivity in normal mice (ICR) lung after 1 hour of intravenous injection of [125I]-16(IMPY); format: ADME, organism-based; settings: in vivo; in short: as §1
Mus musculus [24] = assay: Biodistribution of radioactivity in normal mice (ICR) skin after 24 hours of intravenous injection of [125I]-16(IMPY); format: ADME, organism-based, Zone of skin; settings: in vivo; in short: as §1
Mus musculus [25] = assay: Biodistribution of radioactivity in normal mice (ICR) spleen after 6 hours of intravenous injection of [125I]-16(IMPY); format: ADME, organism-based; settings: in vivo; in short: as §1
Mus musculus [26] = assay: Biodistribution of radioactivity in normal mice (ICR) muscle after 2 hours of intravenous injection of [125I]-16(IMPY); format: ADME, organism-based, Muscle tissue; settings: in vivo; in short: as §1
Mus musculus [27] = assay: Biodistribution of radioactivity in normal mice blood after 1 hour of intravenous injection of [125I]-16(IMPY); format: ADME, organism-based; settings: in vivo; in short: as §1

Dose/organ (Mus musculus [1]): 0.08%
Dose/organ (Mus musculus [2]): 2.44%
Dose/organ (Mus musculus [3]): 0.79%
Dose/organ (Mus musculus [4]): 1.4%
Dose/organ (Mus musculus [5]): 0.21%
Dose/organ (Mus musculus [6]): 0.01%
Dose/organ (Mus musculus [7]): 6.41%
Dose/organ (Mus musculus [8]): 0.05%
Dose/organ (Mus musculus [9]): 3.14%
Dose/organ (Mus musculus [10]): 5.72%
Dose/organ (Mus musculus [11]): 0.4%
Dose/organ (Mus musculus [12]): 0.05%
Dose/organ (Mus musculus [13]): 13.8%
Dose/organ (Mus musculus [14]): 1.17%
Dose/organ (Mus musculus [15]): 0.53%
Dose/organ (Mus musculus [16]): 0.09%
Dose/organ (Mus musculus [17]): 0.08%
Dose/organ (Mus musculus [18]): 1.51%
Dose/organ (Mus musculus [19]): 1.82%
Dose/organ (Mus musculus [20]): 0.25%
Dose/organ (Mus musculus [21]): 4.75%
Dose/organ (Mus musculus [22]): 0.12%
Dose/organ (Mus musculus [23]): 0.34%
Dose/organ (Mus musculus [24]): 0.22%
Dose/organ (Mus musculus [25]): 0.04%
Dose/organ (Mus musculus [26]): 2.96%
Dose/organ (Mus musculus [27]): 2.5%
Structure (SMILES): CN(C)c1ccc(-c2cn3cc(I)ccc3n2)cc1
